Test results published in ChEMBL document CHEMBL4312029, “Structure-activity relationship studies and in vitro and in vivo anticancer activity of novel 3-aroyl-1,4-diarylpyrroles against solid tumors and hematological malignancies” (Eur J Med Chem, 2020).
Activity calls are given as the source filed them. No cut-off for these calls is given here.

Legend:
[1] = target: Tubulin (Homo sapiens) (UniProt P68371+Q9H4B7+P0DPH7+P68366+Q13509+Q71U36+P04350+Q3ZCM7+P07437+P68363+Q9BQE3+Q6PEY2+Q13885+Q9BVA1+Q9BUF5); test: Inhibition of [3H]colchicine binding to tubulin (unknown origin) at 5 uM incubated for 10 mins by DEAE-cellulose filter method relative to control; type: protein-complex assay
[2] = test system: U-87 MG; test: Cytotoxicity against human U87MG cells assessed as reduction in cell viability incubated for 48 hrs by MTS assay; type: functional, cell-based, U-87MG ATCC; conditions: for inhibition: U-87MG ATCC
Outline: (§1)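 Increasing concentrations applied to glioblastoma and neuroblastoma lines to give dose-response viability curves; cytotoxic IC50 from triplicate experiments. Incubation 48 h, except U343MG at 72 h.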

[3] = test system: SW480; test: Cytotoxicity against human SW480 cells assessed as reduction in cell viability incubated for 48 hrs by MTT assay; type: functional, cell-based; conditions: for IC50: SW480, 48 h
[4] = test system: KBM5; test: Cytotoxicity against human KBM5 cells expressing IM-resistant Bcr/Abl T315I mutant assessed as reduction in cell viability incubated for 48 hrs by MTT assay; type: functional, cell-based; conditions: KBM5, 48 h
[5] = test system: KBM5; test: Induction of apoptotic cell death in human KBM5 cells expressing IM-sensitive wild type Bcr/Abl at 10 nM incubated for 48 hrs by Annexin V-staining based flow cytometry; type: functional
Outline: (§2)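 KBM5-WT and KBM5-T315I cells exposed 48 h to 10 nM test compound alone or combined with 10 nM nilotinib (nilotinib alone as comparator). Apoptotic cells quantified by annexin V staining and flow cytometry; triplicate.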

[6] = test system: HCT-116; test: Cytotoxicity against human HCT116 cells assessed as reduction in cell viability incubated for 48 hrs by MTT assay; type: functional, cell-based; conditions: for IC50: HCT-116, 48 h
[7] = test system: KBM5; test: Cytotoxicity against human KBM5 cells expressing IM- sensitive wild type Bcr/Abl assessed as reduction in cell viability incubated for 48 hrs by MTT assay; type: functional, cell-based; conditions: KBM5, 48 h
[8] = test system: KBM5; test: Potentiation of NLT-induced apoptotic cell death in human KBM5 cells expressing IM-resistant Bcr/Abl T315I mutant at 10 nM co-incubated with NLT for 48 hrs by Annexin V-staining based flow cytometry; type: functional
Outline: (§3)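 KBM5-WT or KBM5-T315I CML cells treated 48 h with 10 nM nilotinib, with or without 10 nM test compound (each agent alone also run). Apoptosis measured by annexin V staining and flow cytometry, read as percentage of apoptotic cells. Triplicate experiments.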

[9] = Cytotoxicity against human SK-N-BE cells assessed as reduction in cell viability incubated for 48 hrs by MTT assay; type: functional, cell-based; outline: as §1
[10] = test system: MCF7; test: Cytotoxicity against human MCF7 cells assessed as reduction in cell growth incubated for 96 hrs by MTT assay; type: functional, cell-based; conditions: MCF7, 96 h
Outline: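 Growth inhibition of human breast carcinoma cells, reported as IC50; run in duplicate or triplicate.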

[11] = Cytotoxicity against human SK-N-BE(2)C cells assessed as reduction in cell viability incubated for 48 hrs by MTT assay; type: functional, cell-based; outline: as §1
[12] = Cytotoxicity against IM resistant human LAMA84-r cells assessed as reduction in cell viability incubated for 48 hrs by MTT assay; type: functional, cell-based
[13] = test system: KU812 cell line; test: Cytotoxicity against human KU812 cells expressing IM- sensitive wild type Bcr/Abl assessed as reduction in cell viability incubated for 48 hrs by MTT assay; type: functional, cell-based; conditions: KU812, 48 h
[14] = test system: KBM5; test: Potentiation of NLT-induced apoptotic cell death in human KBM5 cells expressing IM-sensitive wild type Bcr/Abl at 10 nM co-incubated with NLT for 48 hrs by Annexin V-staining based flow cytometry; type: functional; outline: as §3
[15] = test system: HT-29; test: Cytotoxicity against human HT-29 cells assessed as reduction in cell viability incubated for 48 hrs by MTT assay; type: functional, cell-based; conditions: for IC50: HT-29, 48 h
[16] = Cytotoxicity against human LAMA84-s cells expressing IM-sensitive wild type Bcr/Abl assessed as reduction in cell viability incubated for 48 hrs by MTT assay; type: functional, cell-based
[17] = test system: T-24; test: Cytotoxicity against human T24 cells assessed as reduction in cell viability incubated for 48 hrs by MTT assay; type: functional, cell-based; conditions: T-24, 48 h
[18] = test system: T98G; test: Cytotoxicity against human T98G cells assessed as reduction in cell viability incubated for 48 hrs by MTS assay; type: functional, cell-based; outline: as §1
[19] = test system: PBMC; test: Cytotoxicity against human PBMC assessed as cell viability by MTT assay; type: cell-based
[20] = test system: KBM5; test: Induction of apoptotic cell death in human KBM5 cells expressing IM-resistant Bcr/Abl T315I mutant at 10 nM incubated for 48 hrs by Annexin V-staining based flow cytometry; type: functional; outline: as §2
[21] = test system: SW-620; test: Cytotoxicity against human SW620 cells assessed as reduction in cell viability incubated for 48 hrs by MTT assay; type: functional, cell-based; conditions: for IC50: SW-620, 48 h
[22] = target: Tubulin; test: Inhibition of tubulin polymerization (unknown origin) incubated for 15 mins followed by GTP addition and measured for 20 mins by spectrophotometry; type: protein-complex assay, Homo sapiens
Outline: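 Tubulin assembly assay with tubulin at 10 µM. IC50 for inhibition of polymerization; run in duplicate or triplicate.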

[23] = organism: Homo sapiens; test: (§4) Cytotoxicity against human U343MG cells assessed as reduction in cell viability incubated for 72 hrs by MTS assay; type: functional, cell-based; outline: as §1
[24] = as §4; type: functional, cell-based; conditions: U-343MG; outline: as §1
[25] = test system: Homo sapiens; test: Antitumor activity against human ES2 cells xenografted in BALB/c nu/nu mouse assessed as reduction in tumor volume at 20 mg/kg, ip administered every 2 days for 40 days and measured on day 40; type: functional, organism-based
Outline: (§5)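 T24 or ES-2 cells injected on the backs of nude mice; saline-treated control group. Mice euthanized on Day 40, tumors excised, and tumor volume and weight measured.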

[26] = test system: Homo sapiens; test: Antitumor activity against human ES2 cells xenografted in BALB/c nu/nu mouse assessed as reduction in Ki67 expression in tumor tissue at 20 mg/kg, ip administered every 2 days for 40 days and measured on day 40 by immunofluorescence analysis; type: functional, organism-based
Outline: (§6)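 Nude mice bearing back tumors from injected T24 or ES-2 cells, treated versus saline controls. Tumors collected on Day 40 and marker expression in tumor tissue assessed by immunofluorescence staining.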

[27] = test system: Homo sapiens; test: Antitumor activity against human ES2 cells xenografted in BALB/c nu/nu mouse assessed as increase in caspase 9 expression in tumor tissue at 20 mg/kg, ip administered every 2 days for 40 days and measured on day 40 by immunofluorescence analysis; type: functional, organism-based; outline: as §6
[28] = test system: Homo sapiens; test: Antitumor activity against human ES2 cells xenografted in BALB/c nu/nu mouse assessed as increase in caspase 3 expression in tumor tissue at 20 mg/kg, ip administered every 2 days for 40 days and measured on day 40 by immunofluorescence analysis; type: functional, organism-based; outline: as §6
[29] = test system: T-24; test: Antitumor activity against human T24 cells xenografted in BALB/c nu/nu mouse assessed as reduction in tumor volume at 20 mg/kg, ip administered every 2 days for 40 days and measured on day 40; type: functional, organism-based; outline: as §5
[30] = test system: T-24; test: Antitumor activity against human T24 cells xenografted in BALB/c nu/nu mouse assessed as reduction in tumor weight at 20 mg/kg, ip administered every 2 days for 40 days and measured on day 40; type: functional, organism-based; outline: as §5
[31] = test system: T-24; test: Antitumor activity against human T24 cells xenografted in BALB/c nu/nu mouse assessed as increase in caspase 9 expression in tumor tissue at 20 mg/kg, ip administered every 2 days for 40 days and measured on day 40 by immunofluorescence analysis; type: functional, organism-based; outline: as §6
[32] = test system: Homo sapiens; test: Antitumor activity against human ES2 cells xenografted in BALB/c nu/nu mouse assessed as reduction in CD31 expression in tumor tissue at 20 mg/kg, ip administered every 2 days for 40 days and measured on day 40 by immunofluorescence analysis; type: functional, organism-based; outline: as §6
[33] = test system: Homo sapiens; test: Antitumor activity against human ES2 cells xenografted in BALB/c nu/nu mouse assessed as reduction in Bcl2 expression in tumor tissue at 20 mg/kg, ip administered every 2 days for 40 days and measured on day 40 by immunofluorescence analysis; type: functional, organism-based; outline: as §6
[34] = test system: T-24; test: Antitumor activity against human T24 cells xenografted in BALB/c nu/nu mouse assessed as reduction in Bcl2 expression in tumor tissue at 20 mg/kg, ip administered every 2 days for 40 days and measured on day 40 by immunofluorescence analysis; type: functional, organism-based; outline: as §6
[35] = test system: T-24; test: Antitumor activity against human T24 cells xenografted in BALB/c nu/numouse assessed as increase in Bax expression in tumor tissue at 20 mg/kg, ip administered every 2 days for 40 days and measured on day 40 by immunofluorescence analysis; type: functional, organism-based; outline: as §6
[36] = test system: Homo sapiens; test: Antitumor activity against human ES2 cells xenografted in BALB/c nu/nu mouse assessed as increase in Bax expression in tumor tissue at 20 mg/kg, ip administered every 2 days for 40 days and measured on day 40 by immunofluorescence analysis; type: functional, organism-based; outline: as §6
[37] = test system: T-24; test: Antitumor activity against human T24 cells xenografted in BALB/c nu/nu mouse assessed as increase in caspase 3 expression in tumor tissue at 20 mg/kg, ip administered every 2 days for 40 days and measured on day 40 by immunofluorescence analysis; type: functional, organism-based; outline: as §6
[38] = test system: T-24; test: Antitumor activity against human T24 cells xenografted in BALB/c nu/nu mouse assessed as reduction in CD31 expression in tumor tissue at 20 mg/kg, ip administered every 2 days for 40 days and measured on day 40 by immunofluorescence analysis; type: functional, organism-based; outline: as §6
[39] = test system: T-24; test: Antitumor activity against human T24 cells xenografted in BALB/c nu/nu mouse assessed as reduction in Ki67 expression in tumor tissue at 20 mg/kg, […] days for 40 days and measured on day 40 by immunofluorescence analysis; type: functional, organism-based; outline: as §6
[40] = test system: Homo sapiens; test: Antitumor activity against human ES2 cells xenografted in BALB/c nu/nu mouse assessed as reduction in tumor weight at 20 mg/kg, ip administered every 2 days for 40 days and measured on day 40; type: functional, organism-based; outline: as §5

## COc1cc(C(=O)c2cn(-c3ccc(N)cc3)cc2-c2ccc(N)cc2)cc(OC)c1OC
[1]
  inhibition: 87%
[2]
  Emax: 31.8%
  IC50: 47.6 to 48 nM
  inhibition: Dose-dependent effect
[3]
  inhibition: Dose-dependent effect
  IC50: 153 nM
[4]
  IC50: 12 nM
[5]
  Activity: Active
[6]
  inhibition: Dose-dependent effect
  IC50: 41 nM
[7]
  IC50: 10 nM
[8]
  Activity: 50 - 90%
[9]
  IC50: 303 nM
[10]
  IC50: 15 nM
[11]
  IC50: 147 nM
[12]
  IC50: 10 nM
[13]
  IC50: 5 nM
[14]
  Activity: 50 - 90%
[15]
  inhibition: Dose-dependent effect
  IC50: 34 nM
[16]
  IC50: 8 nM
[17]
  IC50: 58 nM
[18]
  Emax: 36.2%
  IC50: 24 to 24.3 nM
  inhibition: Dose-dependent effect
[19]
  Activity: Non-Toxic
[20]
  Activity: Active
[21]
  inhibition: Dose-dependent effect
  IC50: 61 nM
[22]
  IC50: 380 nM
[23]
  inhibition: Dose-dependent effect
[24]
  Emax: 34%
  IC50: 21.5 to 22 nM

## Cc1cn(-c2cc(NC(=O)c3ccc(C)c(Nc4nccc(-c5cccnc5)n4)c3)cc(C(F)(F)F)c2)cn1 [NILOTINIB]
[4]
  IC50: 2420 nM
[5]
  Activity: Active
[7]
  IC50: 12 nM
[12]
  IC50: 126 nM
[13]
  IC50: 10 nM
[16]
  IC50: 11 nM
[20]
  Activity: Active

## COc1cc(C(=O)c2cn(-c3cccc(N)c3)cc2-c2ccc(N)cc2)cc(OC)c1OC
[1]
  inhibition: 92%
[2]
  Emax: 32%
  IC50: 30.9 to 31 nM
  inhibition: Dose-dependent effect
[3]
  inhibition: Dose-dependent effect
  IC50: 48 nM
[25]
  inhibition: Active
[4]
  IC50: 16 nM
[26]
  inhibition: Active
[27]
  Activity: Active
[28]
  Activity: Active
[6]
  inhibition: Dose-dependent effect
  IC50: 27 nM
[7]
  IC50: 14 nM
[29]
  inhibition: Active
[30]
  inhibition: Active
[31]
  Activity: Active
[9]
  IC50: 221 nM
[32]
  inhibition: Active
[10]
  IC50: 14 nM
[11]
  IC50: 56 nM
[33]
  inhibition: Active
[34]
  inhibition: Active
[12]
  IC50: 12 nM
[35]
  Activity: Active
[36]
  Activity: Active
[13]
  IC50: 8 nM
[37]
  Activity: Active
[15]
  inhibition: Dose-dependent effect
  IC50: 51 nM
[16]
  IC50: 10 nM
[17]
  IC50: 12 nM
[38]
  inhibition: Active
[18]
  Emax: 41.3%
  IC50: 36.6 to 37 nM
  inhibition: Dose-dependent effect
[19]
  Activity: Non-Toxic
[39]
  inhibition: Active
[21]
  inhibition: Dose-dependent effect
  IC50: 28 nM
[22]
  IC50: 470 nM
[40]
  inhibition: Active
[23]
  inhibition: Dose-dependent effect
[24]
  Emax: 36.3%
  IC50: 11.9 to 12 nM
